Data published in ChEMBL document CHEMBL1938359, “Pyrrolo[1,2-b]pyridazines, pyrrolo[2,1-f]triazin-4(3H)-ones, and related compounds as novel corticotropin-releasing factor 1 (CRF₁) receptor antagonists” (Bioorg Med Chem, 2012).
Active and inactive are the calls of the source. The calls are words filed in the database; no cut-off is given here.

Columns and labels:
[1] = molecular target: T1, Corticotropin-releasing factor receptor 1 (Homo sapiens, UniProt P34998); experiment: Antagonist activity at human CRF1 receptor expressed in CHO-K1 cells assessed as CRF-stimulated cAMP accumulation by enzyme immunoassay; format: functional, cell-based; conditions: read-out: EC50 (the source's name)
T1 sequence (P34998 whole entry): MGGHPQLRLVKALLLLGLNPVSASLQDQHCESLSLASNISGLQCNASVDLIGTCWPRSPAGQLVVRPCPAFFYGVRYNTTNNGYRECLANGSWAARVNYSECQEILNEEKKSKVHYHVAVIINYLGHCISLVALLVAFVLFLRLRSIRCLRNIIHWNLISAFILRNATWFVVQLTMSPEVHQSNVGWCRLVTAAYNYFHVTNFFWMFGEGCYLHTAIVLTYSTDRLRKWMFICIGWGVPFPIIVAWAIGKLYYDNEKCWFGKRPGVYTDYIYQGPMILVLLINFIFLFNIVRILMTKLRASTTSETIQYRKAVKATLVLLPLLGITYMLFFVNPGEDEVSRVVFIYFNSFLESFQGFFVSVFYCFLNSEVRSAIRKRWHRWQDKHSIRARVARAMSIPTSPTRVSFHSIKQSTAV
Summary of the method: (§1)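 CHO-K1 cells expressing CRF1 were seeded at 1 × 10^4 cells/well and incubated overnight, then washed twice with F-12. They were preincubated 10 min at 37 °C in F-12 containing 1 mmol/l IBMX. Test compound (1–10000 nmol/l) and 10 nmol/l CRF (final concentration not stated) were added, followed by 15 min at 37 °C. Cells were chilled and cAMP measured by enzyme immunoassay after blank subtraction. IC50 was taken from concentration–response curves.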

[2] = molecular target: T1, Corticotropin-releasing factor receptor 1; experiment: Displacement of [125I]CRF from human CRF1 receptor expressed in CHO-K1 cells after 2 hrs by gamma counter; format: cell-based
Summary of the method: (§2)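 Crude membranes came from CRF1-expressing CHO-K1 cells, homogenized in 50 mmol/l Tris–HCl with 10 mmol/l MgCl2, 2 mmol/l EDTA and aprotinin, then spun at 10,000 g. Membranes were incubated 2 h at room temperature with 0.5 nmol/l 125I human/rat CRF (added solution) and test compound (1–10000 nmol/l). Bound ligand was separated by centrifugation and washed with PBS/0.01% Triton X-100, then counted by γ-counter. Nonspecific binding was defined with 1 µmol/l unlabeled CRF. IC50 was taken from concentration–response curves.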

[3] = Oral bioavailability in rat at 1 mg/kg; format: ADME, organism-based; conditions: in vivo
Summary of the method: (§3)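 Fasted male rats received a single 1 mg/kg dose, either iv in saline with 30% HP-β-CD or po in saline with 0.5% MC (n = 4 each). Jugular blood was taken by heparinized syringe (iv: 2 min–72 h; po: 1–72 h) and spun to plasma stored at −70 °C. AUC, Cmax, Tmax, T1/2, Vss and CL were derived from plasma concentration–time courses. F = dose-normalized AUCpo/AUCiv × 100.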

[4] = molecular target: T2, Corticotropin-releasing factor receptor 1 (Rattus norvegicus, UniProt P35353); experiment: Antagonist activity at rat CRF1 receptor expressed in CHO-K1 cells assessed as CRF-stimulated cAMP accumulation by enzyme immunoassay; format: functional, cell-based; summary of the method: as §1
T2 sequence (P35353 whole entry): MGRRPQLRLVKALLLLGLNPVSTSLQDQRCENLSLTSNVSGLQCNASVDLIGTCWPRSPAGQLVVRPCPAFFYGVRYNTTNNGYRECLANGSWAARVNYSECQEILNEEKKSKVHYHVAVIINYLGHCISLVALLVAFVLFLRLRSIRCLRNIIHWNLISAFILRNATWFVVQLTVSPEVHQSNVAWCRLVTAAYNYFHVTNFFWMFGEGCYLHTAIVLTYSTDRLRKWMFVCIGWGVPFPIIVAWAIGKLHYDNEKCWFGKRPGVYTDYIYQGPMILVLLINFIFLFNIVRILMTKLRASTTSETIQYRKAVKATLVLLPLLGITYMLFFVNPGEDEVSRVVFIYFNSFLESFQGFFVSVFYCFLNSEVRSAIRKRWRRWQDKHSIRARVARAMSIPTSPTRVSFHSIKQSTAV

Rattus norvegicus [5] = experiment: Anxiolytic activity against swin-stress-induced anxiety-like behavior in Sprague-Dawley rat assessed as increase in time spent in open arms at 10 mg/kg, po after 1 hr by plus-maze test; format: functional, organism-based; design: dose 10 mg/kg
Summary of the method: (§4)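 Male Sprague-Dawley rats (230–280 g) received oral vehicle (0.5% MC) or compound 1 h before testing. They were forced to swim 120 s in 22 ± 2 °C water (25 cm deep) and dried. Each rat was placed at the maze centre facing a closed arm and video-tracked for 5 min. Time in and entries into open arms were scored. Non-stressed controls were included. Data are mean ± S.E., with n=16 per group. Dunnett test versus vehicle.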

[6] = Half life in rat at 1 mg/kg, iv; format: ADME, organism-based; design: dose 1 mg/kg, route intravenous; conditions: in vivo; summary of the method: as §3
[7] = Cmax in rat at 1 mg/kg, po; conditions: in vivo
[8] = Half life in rat at 1 mg/kg, po; format: ADME, organism-based; design: dose 1 mg/kg, route oral; conditions: in vivo; summary of the method: as §3
[9] = Volume of distribution at steady state in rat at 1 mg/kg, iv; format: ADME, organism-based; design: dose 1 mg/kg, route intravenous; conditions: in vivo, read-out: Vdss; summary of the method: as §3
[10] = AUC (infinity) in rat at 1 mg/kg, iv; format: ADME, organism-based; design: time infinity, dose 1 mg/kg, route intravenous; conditions: plasma
Summary of the method: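 Fasted male rats given a single 1 mg/kg intravenous dose in saline with 30% HP-β-CD (w/v). Heparinized jugular-vein blood was drawn pre-dose and at 2, 5, 15 and 30 min and 1, 2, 3, 4, 8, 24, 48 and 72 h. Plasma was separated by centrifugation and stored at -70 °C. AUC was derived from the plasma concentration–time course.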

[11] = molecular target: T2, Corticotropin-releasing factor receptor 1; experiment: Displacement of [125I]CRF from rat CRF1 receptor expressed in CHO-K1 cells after 2 hrs by gamma counter; format: cell-based; conditions: in the assay text read “in brain membranes” for “expressed in CHO-K1 cells”; summary of the method: as §2
[12] = Tmax in rat at 1 mg/kg, po; format: ADME, organism-based; design: dose 1 mg/kg, route oral; conditions: in vivo; summary of the method: as §3
[13] = AUC (infinity) in rat at 1 mg/kg, po; format: ADME, organism-based; design: time infinity, dose 1 mg/kg, route oral; conditions: plasma
Summary of the method: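 Fasted male rats dosed orally once at 1 mg/kg in saline with 0.5% MC (w/v). Heparinized jugular-vein blood was taken at 1, 2, 4, 6, 8, 24, 48 and 72 h. Plasma was obtained by centrifugation and kept at -70 °C. AUC came from the plasma concentration–time profile.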

[14] = Total clearance in rat at 1 mg/kg, iv; format: ADME, organism-based; design: dose 1 mg/kg, route intravenous; conditions: in vivo; summary of the method: as §3
Rattus norvegicus [15] = experiment: Anxiolytic activity against swin-stress-induced anxiety-like behavior in po dosed Sprague-Dawley rat assessed as increase in time spent in open arms after 1 hr by plus-maze test; format: functional, organism-based; summary of the method: as §4
Rattus norvegicus [16] = experiment: Anxiolytic activity against swin-stress-induced anxiety-like behavior in Sprague-Dawley rat assessed as increase in time spent in open arms at 3 mg/kg, po after 1 hr by plus-maze test; format: functional, organism-based; design: dose 3 mg/kg; summary of the method: as §4

Row | Compound | IC50 [1] [nM] | IC50 [2] [nM] | also measured
1 | CCC(CC)c1cc(C)n2nc(-c3ccc(OC)cc3Cl)n(C)c(=O)c12 | 1.2 | 3.8 | –
2 | CCC(C)c1cc(C)n2nc(-c3ccc(OC)cc3C)n(C)c(=O)c12 (centres undefined) | 2.4 | 5 | –
3 | CCC(CC)c1cc(C)n2nc(-c3ccc(OC)cc3C)n(C(C)C)c(=O)c12 | 5.1 | 19.2 | –
4 | CCOc1ccc(-c2nn3c(C)cc(C(CC)CC)c3cc2C)c(CC)c1 | 6.9 | 13.4 | –
5 | COc1cc(C)c(-c2nn3c(C)cc(C(C)C)c3c(=O)n2C)c(C)c1 | 4.5 | 13.1 | –
6 | CCC(CC)c1nc(C)c2nc(-c3ccc(OC)cc3C)c(C)cn12 | – | 311 | –
7 | COc1ccc(-c2nn3c(C)cc(C(C)C)c3c(=O)n2C)c(Cl)c1 | 7.4 | 8.7 | –
8 | CCC(CC)c1cc(C)n2nc(-c3ccc(OC)cc3Cl)[nH]c(=O)c12 | 4 | 14.3 | –
9 | CCC(CC)c1cc(C)n2nc(-c3ccc(OC)cc3C)n(CC3CC3)c(=O)c12 | 5 | 3.3 | –
10 | CCC(CC)c1cc(C)n2nc(-c3cnc(OC(F)F)cc3C)n(C)c(=O)c12 | 3.2 | – | bioavailability [3]: 13.5%; EC50 [4]: 2.6 nM; Activity (Rattus norvegicus [5]): Active; half-life [6]: 4.3 h; Cmax [7]: 21.5 ng/mL; half-life [8]: 2.4 h; Vd [9]: 2.95 L/kg; AUC(0-inf) [10]: 518 ng·h/mL; IC50 [11]: 8.4 nM; Tmax [12]: 1 h; AUC(0-inf) [13]: 70.2 ng·h/mL; clearance [14]: 34.7 mL/min/kg; Activity (Rattus norvegicus [15]): Dose-dependent effect
11 | CCC(CC)c1cc(C)n2nc(-c3ccc(OC)cc3C)n(C)c(=O)c12 | 1.7 | 2.6 | –
12 | CCC(CC)c1cc(C)n2nc(-c3ccc(N(C)C)nc3C)n(C)c(=O)c12 | 5.5 | 7.8 | –
13 | CCC(C)c1cc(C)n2nc(-c3c(C)cc(OC)cc3C)n(C)c(=O)c12 (centres undefined) | 3.5 | 4.2 | –
14 | CCC(CC)c1cc(C)n2nc(-c3cc(C)c(C)cc3C)c(C)cc12 | 3.3 | 16.6 | –
15 | CCC(CC)c1cc(C)n2nc(-c3ccc(C)cc3C)c(C)cc12 | 1.8 | 11.6 | –
16 | CCC(CC)c1cc(C)n2nc(-c3ccc(OC)cc3Cl)n(C3CC3)c(=O)c12 | 1 | 5.9 | –
17 | CCC(C)c1cc(C)n2nc(-c3ccc(OC)cc3Cl)n(C)c(=O)c12 (centres undefined) | 1.1 | 4.9 | –
18 | CCC(CC)c1cc(C)n2nc(-c3ccc(OC)cc3Cl)n(CCO)c(=O)c12 | 3.5 | 4.4 | –

Row | Compound | IC50 [1] [nM] | IC50 [2] [nM] | also measured
19 | CCC(CC)c1cc(C)n2nc(-c3c(C)cc(OC)cc3C)n(C)c(=O)c12 | 0.6 | 2 | –
20 | CCC(C)c1cc(C)n2nc(-c3ccc(N(C)C)nc3C)n(C)c(=O)c12 (centres undefined) | 36.5 | 81.2 | –
21 | CCC(CC)c1cc(C)n2nc(-c3ccc(OC)cc3C)c(C)cc12 | 4.9 | – | Activity (Rattus norvegicus [16]): Active
22 | CCC(CC)c1cc(C)n2nc(-c3ccc(OC)cc3C)[nH]c(=O)c12 | 688 | 149 | –
23 | CCC(CC)c1cc(C)n2nc(-c3ccc(OC)nc3C)n(C)c(=O)c12 | 1.1 | 3.8 | –
24 | CCC(CC)c1cc(C)n2nc(-c3ccc(OC(F)F)nc3C)n(C)c(=O)c12 | 0.3 | 4.5 | –
25 | CCC(CC)c1cc(C)n2nc(-c3ccc(OC)cc3C)n(CC(C)C)c(=O)c12 | 47.2 | 111 | –
26 | CCC(CC)c1cc(C)n2nc(-c3cnc(OC)cc3C)n(C)c(=O)c12 | 17.2 | 8.6 | –
27 | CCC(CC)c1cc(C)n2nc(-c3ccc(OC)cc3C)n(CCO)c(=O)c12 | 4.2 | – | –
28 | CCc1cc(OC)c(OC)cc1-c1nn2c(C)cc(C(CC)CC)c2cc1C | 1.9 | 8.9 | –
29 | CCC(CC)c1cc(C)n2nc(-c3cnc(N(C)C)cc3C)c(C)cc12 | 11.5 | 7.4 | –
30 | CCC(CC)c1cc(C)n2nc(-c3ccc(OC)cc3C)n(CC)c(=O)c12 | 1.2 | 9.7 | –
31 | CCC(CC)c1cc(C)n2nc(-c3ccc(OC)cc3C)n(C3CC3)c(=O)c12 | 3.7 | 5.7 | –
32 | CCC(CC)c1nc(C)n2nc(-c3ccc(OC)cc3C)c(C)cc12 | 566 | 122 | –
33 | Cc1nc(N(C)C)ccc1-c1nn2c(C)cc(C(C)C)c2c(=O)n1C | – | 131 | –
34 | CCC(CC)c1cc(C)n2nc(-c3ccc(OC)cc3Cl)n(CC)c(=O)c12 | 0.7 | 4.6 | –
35 | CCC(CC)c1cc(C)n2nc(-c3cc4c(cc3C)OCO4)c(C)cc12 | 2.5 | 18.3 | –
